Data reported in publication PMC8792322 (European journal of medicinal chemistry, 2021).
Each block holds one compound with its values, some of them ahead of it.

How the values were obtained:
PI3Kβ = PI3Kβ (Homo sapiens, UniProt P42338); test: PI3Kβ lipid kinase inhibition, Adapta TR-FRET assay; format: biochemical; conditions: in comparison to ZSTK474
PI3Kδ = PI3Kδ (Homo sapiens, UniProt O00329); test: PI3Kδ lipid kinase inhibition, Adapta TR-FRET assay; format: biochemical; conditions: in comparison to ZSTK474
[1] = test system: PI3Kα, PI3Kβ, PI3Kγ, PI3Kδ; test: PI3K isoform inhibition, statements spanning several isoforms; format: biochemical, human; conditions: compared to 6b
Method in brief: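 Purified human PI3Kα, β, γ and δ enzymes tested in a fluorescence-based Adapta TR-FRET lipid kinase assay, run as a contract service. Inhibitor range 0.1 nM – 10 μM. Data are the average of three experiments, each in duplicate, as mean ± SEM.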

[2] = test system: PI3Kα, PI3Kβ, PI3Kγ, PI3Kδ; conditions: compared to ZSTK474; cited from earlier work
JAK2V617F MF mouse model = test: Therapy study in JAK2V617F myelofibrosis mouse model; format: in vivo; conditions: 325 mg/kg daily p.o., 4 days
Method in brief: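 JAK2V617F fl/− × Mx1-Cre donor bone marrow mixed with WT C57BL/6 marrow (1:9, WT:mutant). Five million cells transplanted into lethally irradiated C57BL/6 females, with polyI:C given twice 2 weeks after transplant. Spleen volume by 7T MRI (2D multi-slice FLASH, TR/TE 600/8 ms, 40 slices of 0.4 mm) at days 0 and 4, summing pixel areas × slice thickness. Spleens weighed after 5 days of treatment. n=5 vehicle, n=4 treated; mean ± s.d.; Welch's t-test.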

[3] = test system: A375 melanoma, D54 glioblastoma and SET-2 leukemia tumor cell lines; test: CellTiter-Fluor cell viability assay; format: cell-based; conditions: Homo sapiens, 72 h, read-out: anti-proliferative activity IC50
Method in brief: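 Human A375, D54 (DMEM or RPMI, 10% FBS) and SET-2 (20% FBS) cells at 37 °C, 5% CO2; 500–1,000 cells/well seeded and left 24 h, then test compound added at 0.1–20 μM final for 72 h. Read by CellTiter-Fluor fluorescence, with a reference PI3K inhibitor as positive control. Three experiments in duplicate wells; IC50 from curve fit, mean ± SEM.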

[4] = test system: phosphorylation of AKT (S473); test: Western blot quantification of pAKT in tumor-derived cell lines; format: cell-based; conditions: Homo sapiens, 0.5 h, read-out: inhibition of pAKT phosphorylation
Method in brief: (§1)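 A375 and D54 cells (DMEM, 10% FBS) and SET-2 cells (RPMI, 20% FBS) treated 30 min with 10 μM test compound. PDGF 50 ng/ml added for A375 and D54 only. Cells lysed 20 min on ice in RIPA with protease/phosphatase inhibitors, then SDS-PAGE/PVDF blots probed for pAKT S473, pERK1/2 T202/Y204, total AKT and total ERK1/2, with chemiluminescent detection. Background-subtracted phospho densities normalised to total protein, relative to control. Three experiments; mean ± SEM.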

[5] = test system: phosphorylation of ERK1/2 (T202/Y204); test: Western blot quantification of pERK1/2 in tumor-derived cell lines; format: cell-based; conditions: Homo sapiens, 0.5 h, read-out: inhibition of pERK phosphorylation
Method in brief: as §1

[6] = test system: phosphorylated ERK1/2 and AKT in spleens of JAK2V617F MF mice; test: pAKT and pERK1/2 in spleens of treated MF mice; format: in vivo, mouse; conditions: 325 mg/kg daily p.o., 5 days, vs vehicle
Method in brief: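 JAK2V617F myelofibrosis mice received test compound orally for 5 days, and spleens were taken after sacrifice. For blots, tissue was homogenised in RIPA and 30 μg protein (by BCA) run by SDS-PAGE. Blots were probed for pERK1/2 and pAKT with β-actin as loading control, 2 animals per group. Flow cytometry: isolated cells stained intracellularly with APC anti-pERK1/2 (pT202/pY204) and anti-pAKT (pS473); mean fluorescence intensity reported.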

[7] = In vivo tissue levels and metabolic profile by LC-MS/MS; set-up: species or system mouse; conditions: mice, oral 325 mg/kg, approximately 4 h
Method in brief: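 Mice (n=4 per compound) dosed orally at 325 mg/kg; blood, spleen and bone marrow taken about 4 h later. Tissue extracted by shaking or bead homogenisation and spun at 10,000 × g. Analysed by C18 UPLC (0.1% formic acid water/acetonitrile, 0.6 mL/min) with MRM LC-MS/MS. Internal-standard calibration used 1/X weighting over 0.02–160 ng/mL. Synthesized metabolite standards confirmed identities; levels given as ng/g.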

PI3Kγ = PI3Kγ (Homo sapiens, UniProt P48736); test: PI3Kγ lipid kinase inhibition, Adapta TR-FRET assay; format: biochemical; conditions: in comparison to ZSTK474
Chain of PI3Kγ (P48736 whole entry): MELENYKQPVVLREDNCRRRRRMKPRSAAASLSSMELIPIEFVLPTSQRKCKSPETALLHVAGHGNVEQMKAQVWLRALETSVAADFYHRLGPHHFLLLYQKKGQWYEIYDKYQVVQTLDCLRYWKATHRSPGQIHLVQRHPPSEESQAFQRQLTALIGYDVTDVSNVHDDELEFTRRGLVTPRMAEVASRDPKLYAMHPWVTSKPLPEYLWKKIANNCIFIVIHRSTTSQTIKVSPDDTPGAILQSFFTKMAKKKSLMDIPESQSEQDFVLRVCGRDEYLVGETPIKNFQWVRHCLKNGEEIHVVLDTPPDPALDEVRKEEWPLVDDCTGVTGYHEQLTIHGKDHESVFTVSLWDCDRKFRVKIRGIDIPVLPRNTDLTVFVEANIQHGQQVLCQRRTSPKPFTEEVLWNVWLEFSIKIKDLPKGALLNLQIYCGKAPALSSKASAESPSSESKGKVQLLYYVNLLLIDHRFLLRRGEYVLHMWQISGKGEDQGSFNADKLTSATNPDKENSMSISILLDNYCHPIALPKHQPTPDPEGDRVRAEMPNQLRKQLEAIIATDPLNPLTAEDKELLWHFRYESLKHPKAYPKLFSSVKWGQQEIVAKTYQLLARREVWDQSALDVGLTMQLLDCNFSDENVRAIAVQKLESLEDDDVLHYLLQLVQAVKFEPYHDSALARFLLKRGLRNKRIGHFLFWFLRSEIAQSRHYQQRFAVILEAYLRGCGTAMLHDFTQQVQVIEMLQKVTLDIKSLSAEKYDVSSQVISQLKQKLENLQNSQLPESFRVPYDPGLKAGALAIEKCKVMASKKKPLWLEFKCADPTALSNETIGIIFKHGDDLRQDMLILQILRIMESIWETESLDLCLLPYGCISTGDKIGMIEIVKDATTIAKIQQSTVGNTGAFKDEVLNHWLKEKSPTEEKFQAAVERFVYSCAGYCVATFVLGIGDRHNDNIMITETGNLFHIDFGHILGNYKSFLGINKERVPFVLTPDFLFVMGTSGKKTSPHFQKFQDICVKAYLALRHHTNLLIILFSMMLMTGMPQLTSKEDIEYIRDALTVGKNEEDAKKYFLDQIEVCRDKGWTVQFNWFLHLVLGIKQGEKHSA

Chain of PI3Kβ (P42338 whole entry): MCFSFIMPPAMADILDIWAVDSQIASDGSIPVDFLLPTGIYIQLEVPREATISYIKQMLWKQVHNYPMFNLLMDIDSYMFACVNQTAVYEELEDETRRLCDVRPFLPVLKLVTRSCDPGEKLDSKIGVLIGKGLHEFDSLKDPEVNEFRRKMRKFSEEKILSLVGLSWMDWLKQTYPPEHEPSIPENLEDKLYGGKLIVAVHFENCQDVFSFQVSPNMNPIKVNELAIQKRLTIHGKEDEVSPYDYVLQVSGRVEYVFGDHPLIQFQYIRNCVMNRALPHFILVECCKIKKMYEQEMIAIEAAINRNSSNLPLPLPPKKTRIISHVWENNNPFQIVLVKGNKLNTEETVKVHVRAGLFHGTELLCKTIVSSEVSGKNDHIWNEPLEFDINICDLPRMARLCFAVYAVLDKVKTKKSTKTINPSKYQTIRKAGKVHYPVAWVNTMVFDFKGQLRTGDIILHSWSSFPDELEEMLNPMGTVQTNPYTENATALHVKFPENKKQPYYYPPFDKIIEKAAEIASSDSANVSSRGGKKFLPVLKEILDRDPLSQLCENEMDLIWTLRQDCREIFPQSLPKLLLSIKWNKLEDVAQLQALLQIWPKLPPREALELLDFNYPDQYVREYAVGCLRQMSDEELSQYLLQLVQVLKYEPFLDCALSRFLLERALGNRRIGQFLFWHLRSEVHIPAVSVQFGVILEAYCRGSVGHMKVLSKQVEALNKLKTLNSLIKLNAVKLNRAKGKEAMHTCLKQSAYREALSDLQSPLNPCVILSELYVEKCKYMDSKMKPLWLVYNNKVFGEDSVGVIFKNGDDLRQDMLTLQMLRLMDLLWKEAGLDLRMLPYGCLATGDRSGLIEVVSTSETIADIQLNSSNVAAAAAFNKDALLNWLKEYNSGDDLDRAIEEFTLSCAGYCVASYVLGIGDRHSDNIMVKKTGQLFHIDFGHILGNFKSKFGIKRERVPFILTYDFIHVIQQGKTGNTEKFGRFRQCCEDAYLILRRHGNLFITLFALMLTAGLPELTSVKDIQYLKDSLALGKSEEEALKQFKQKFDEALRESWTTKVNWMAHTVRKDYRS
Chain of PI3Kβ (P27986 whole entry partner): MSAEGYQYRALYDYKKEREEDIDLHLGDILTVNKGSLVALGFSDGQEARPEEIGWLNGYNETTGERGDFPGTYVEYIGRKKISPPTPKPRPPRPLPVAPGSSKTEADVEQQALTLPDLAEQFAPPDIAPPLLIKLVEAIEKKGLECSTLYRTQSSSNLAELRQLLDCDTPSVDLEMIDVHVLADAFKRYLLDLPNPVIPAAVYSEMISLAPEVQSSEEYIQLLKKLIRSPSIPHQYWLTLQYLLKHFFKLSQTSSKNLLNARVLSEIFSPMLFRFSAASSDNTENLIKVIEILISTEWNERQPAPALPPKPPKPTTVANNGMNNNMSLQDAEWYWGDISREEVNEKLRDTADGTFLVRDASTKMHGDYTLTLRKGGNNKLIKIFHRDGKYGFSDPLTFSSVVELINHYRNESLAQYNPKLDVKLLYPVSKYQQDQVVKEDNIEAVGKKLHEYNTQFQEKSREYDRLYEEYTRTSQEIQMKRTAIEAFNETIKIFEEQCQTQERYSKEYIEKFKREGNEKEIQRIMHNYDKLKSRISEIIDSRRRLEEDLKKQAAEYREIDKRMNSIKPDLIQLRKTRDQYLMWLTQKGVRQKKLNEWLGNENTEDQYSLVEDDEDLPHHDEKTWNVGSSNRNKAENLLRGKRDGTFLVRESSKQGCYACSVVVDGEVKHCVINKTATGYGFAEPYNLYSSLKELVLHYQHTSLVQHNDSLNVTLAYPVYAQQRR
Chain of PI3Kδ (O00329 whole entry, canonical isoform): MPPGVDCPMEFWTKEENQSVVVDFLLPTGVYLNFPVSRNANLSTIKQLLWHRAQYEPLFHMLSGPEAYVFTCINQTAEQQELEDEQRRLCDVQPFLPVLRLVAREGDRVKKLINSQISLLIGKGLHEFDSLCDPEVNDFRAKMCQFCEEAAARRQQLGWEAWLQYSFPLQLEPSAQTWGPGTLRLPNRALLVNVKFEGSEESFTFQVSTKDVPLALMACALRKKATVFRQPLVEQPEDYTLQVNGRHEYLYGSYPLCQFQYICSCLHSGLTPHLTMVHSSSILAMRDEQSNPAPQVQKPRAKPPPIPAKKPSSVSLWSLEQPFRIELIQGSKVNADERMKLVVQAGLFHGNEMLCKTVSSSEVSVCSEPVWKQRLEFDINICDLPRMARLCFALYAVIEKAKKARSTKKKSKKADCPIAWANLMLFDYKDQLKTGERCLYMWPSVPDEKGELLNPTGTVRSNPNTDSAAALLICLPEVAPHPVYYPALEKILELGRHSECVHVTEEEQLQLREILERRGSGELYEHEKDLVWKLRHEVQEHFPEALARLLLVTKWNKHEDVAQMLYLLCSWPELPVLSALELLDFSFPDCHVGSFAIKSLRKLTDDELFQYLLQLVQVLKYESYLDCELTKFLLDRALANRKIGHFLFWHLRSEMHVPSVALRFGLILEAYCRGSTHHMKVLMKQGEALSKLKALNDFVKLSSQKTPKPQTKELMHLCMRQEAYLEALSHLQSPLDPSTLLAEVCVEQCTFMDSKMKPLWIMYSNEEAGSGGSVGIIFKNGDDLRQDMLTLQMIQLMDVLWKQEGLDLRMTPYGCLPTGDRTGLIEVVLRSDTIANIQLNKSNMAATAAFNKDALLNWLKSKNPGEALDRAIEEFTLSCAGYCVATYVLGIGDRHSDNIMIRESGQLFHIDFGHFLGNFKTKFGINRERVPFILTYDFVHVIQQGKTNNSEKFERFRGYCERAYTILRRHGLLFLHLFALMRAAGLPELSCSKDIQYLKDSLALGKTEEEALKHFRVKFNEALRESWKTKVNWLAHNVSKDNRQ
Chain of PI3Kδ (P27986 whole entry partner, canonical isoform): as the sequence (P27986 whole entry partner) above

SMILES: COCCN(CCO)c1nc(N2CCOCC2)nc(-n2c(C(F)F)nc3ccccc32)n1 [Compound 6d, 2-((4-(2-(difluoromethyl)-1H-benzo[d]imidazol-1-yl)-6-morpholino-1,3,5-triazin-2-yl)(2-methoxyethyl)amino)ethan-1-ol]
- fold lower potency towards PI3Kβ and PI3Kγ [1]: 2 fold

SMILES: FC(F)c1nc2ccccc2n1-c1nc(N2CCNCC2)nc(N2CCOCC2)n1 [Compound 2a]
- fold reduction in PI3Kα and PI3Kδ inhibition [2]: 36 fold
- fold reduction in PI3Kβ and PI3Kγ inhibition [2]: > 70 fold

SMILES: O=C(NOCCOCCOCCOCCN(CCO)c1nc(N2CCOCC2)nc(-n2c(C(F)F)nc3ccccc32)n1)c1ccc(F)c(F)c1Nc1ccc(I)cc1F [Compound 6s, N-((3-(4-(2-(difluoromethyl)-1H-benzo[d]imidazol-1-yl)-6-morpholino-1,3,5-triazin-2-yl)-1-hydroxy-6,9,12-trioxa-3-azatetradecan-14-yl)oxy)-3,4-difluoro-2-((2-fluoro-4-iodophenyl)amino)benzamide]
- spleen volume by MRI compared with vehicle (JAK2V617F MF mouse model): significantly reduced
- IC50 [3]: 7 to 9.9 µM
- inhibition at 10 µM [4]: 55 to 71%
- inhibition at 10 µM [5]: 87 to 96%
- phosphorylated ERK1/2 and AKT levels in spleen [6]: significantly reduced
- in vivo metabolites identified [7]: MV5–46 (6o), which is then further metabolized to MV5–32 (6b) and MV4–187 (6a)

The next lines start with results.

- fold decrease in PI3Kβ inhibition (PI3Kβ): 5 fold
- fold decrease in PI3Kδ inhibition (PI3Kδ): 2.5 fold
SMILES: OCCN(CCO)c1nc(N2CCOCC2)nc(-n2c(C(F)F)nc3ccccc32)n1 [Compound 6b, 2,2’-((4-(2-(difluoromethyl)-1H-benzo[d]imidazol-1-yl)-6-morpholino-1,3,5-triazin-2-yl)azanediyl)bis(ethan-1-ol)]

- IC50 [3]: 10.7 to 17.3 µM
- in vivo metabolites identified [7]: MV-187 (6a) and PD0316684 and MV4–6
SMILES: O=C(NOCCOCCOCCOCCNc1nc(N2CCOCC2)nc(-n2c(C(F)F)nc3ccccc32)n1)c1ccc(F)c(F)c1Nc1ccc(I)cc1F [Compound 6r, N-(2-(2-(2-(2-((4-(2-(difluoromethyl)-1H-benzo[d]imidazol-1-yl)-6-morpholino-1,3,5-triazin-2-yl)amino)ethoxy)ethoxy)ethoxy)ethoxy)-3,4-difluoro-2-((2-fluoro-4-iodophenyl)amino)benzamide]
- spleen volume by MRI compared with vehicle (JAK2V617F MF mouse model): significantly reduced
- inhibition at 10 µM [4]: 22 to 29%
- inhibition at 10 µM [5]: 66 to 85%
- phosphorylated ERK1/2 and AKT levels in spleen [6]: significantly reduced

- fold decrease in PI3Kβ inhibition (PI3Kβ): 14 fold
SMILES: COCCNc1nc(N2CCOCC2)nc(-n2c(C(F)F)nc3ccccc32)n1 [Compound 6c, 4-(2-(difluoromethyl)-1H-benzo[d]imidazol-1-yl)-N-(2-methoxyethyl)-6-morpholino-1,3,5-triazin-2-amine]

- fold lowered potency towards PI3Kγ (PI3Kγ): 2.5 fold
- fold decrease in PI3Kβ inhibition (PI3Kβ): 5 fold
- fold decrease in PI3Kδ inhibition (PI3Kδ): 2.5 fold
SMILES: OCCNc1nc(N2CCOCC2)nc(-n2c(C(F)F)nc3ccccc32)n1 [Compound 6a, 2-((4-(2-(difluoromethyl)-1H-benzo[d]imidazol-1-yl)-6-morpholino-1,3,5-triazin-2-yl)amino)ethan-1-ol]
